Laboratory results published in ChEMBL document CHEMBL4680304, “Synthesis and evaluation of new phenyl acrylamide derivatives as potent non-nucleoside anti-HBV agents” (Bioorg Med Chem, 2021).

How the values were obtained:
[1] = tested on: Hepatitis B virus; assay: Antiviral activity against HBV infected in human HepG2 2.2.15 cells assessed as decrease in extracellular viral DNA level at 0.8 uM measured after incubation of 6 days by RT-PCR analysis; format: functional; details: HepG2 2.2.15, 144 h, time 6 day
How it was run: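 HepG2 2.2.15 cells, which stably carry the HBV genome, were grown in DMEM with 10% FBS, penicillin/streptomycin and 0.38 mg/mL G418. They were seeded at 2×10^5/well and allowed to recover for 24 h. Cells were then exposed to 0.8 µM compound for 6 days, with medium changed every 2 days. HBV DNA was quantified by real-time PCR and expressed as % inhibition versus control.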

[2] = Cytotoxicity against human HepG2 2.2.15 cell line assessed as cell viability measured after 72 hrs by MTT assay; format: cell-based; details: HepG2 2.2.15 cells
How it was run: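 HepG2 2.2.15 cells were precultured for 24 h, then incubated with compound for 72 h. Viability was read as MTT absorbance at 490 nm relative to untreated cells on the same plate. CC50 is the concentration causing 50% cell death.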

[3] = Selectivity index, ratio of CC50 for human HepG2 2.2.15 to IC50 of antiviral activity against HBV infected in human HepG2 2.2.15 cells assessed as decrease in extracellular viral DNA level measured after incubation of 6 days by RT-PCR analysis; format: toxicity, cell-based; details: time 6 day, read-out: Selectivity Index
How it was run: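 SI was calculated as the CC50 in HepG2 2.2.15 cells (72 h MTT) divided by the IC50 for HBV DNA inhibition. That IC50 came from HepG2 2.2.15 cells treated for 6 days with medium changed every 2 days, with HBV DNA quantified by real-time PCR.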

[4] = tested on: Hepatitis B virus; assay: (§1) Antiviral activity against lamivudine/entecavir-resistant HBV rtL180M/rtM204V/rtT184L mutant infected in human HepG2 2.2.15 cells assessed as inhibition of viral DNA replication at 100 uM measured after incubation of 72 hrs by RT-PCR analysis relative to control; format: functional
How it was run: (§2)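 HepG2 cells (2 × 10^5/well) plated 24 h, then transiently transfected for 24 h with plasmid carrying full-genome HBV with rtL180M + rtM204V + rtT184L (wild-type genome in parallel). Washed with PBS, then given fresh medium with compound for 72 h. Intracellular HBV DNA replicative intermediates extracted and quantified by real-time PCR against the wild-type group.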

[5] = tested on: Hepatitis B virus; assay: Antiviral activity against wild type HBV infected in human […] cells assessed as inhibition of viral DNA replication at 100 uM measured after incubation of 72 hrs by RT-PCR analysis relative to control; format: functional, HepG2 2.2.15
How it was run: (§3)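 Parental HepG2 cells were plated at 2×10^5/well. After 24 h they were transiently transfected for 24 h with a full-length wild-type HBV genome plasmid, then washed with PBS. Cells were then treated for 72 h in fresh medium: entecavir 10 µM, lamivudine 100 µM. Intracellular HBV DNA replicative intermediates were quantified by real-time PCR.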

[6] = tested on: Hepatitis B virus; assay: Antiviral activity against HBV infected in human HepG2 2.2.15 cells assessed as inhibition of pregenomic RNA expression at 1 uM measured after incubation of 6 by RT-PCR analysis relative to control; format: functional; details: HepG2 2.2.15, 144 h, read-out: INH, time 6 day
How it was run: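 HepG2 2.2.15 cells were seeded at 6×10^5/well in 6-well plates. They were incubated with 1 µM compound for 6 days. Total cellular RNA was then extracted and pgRNA copies/mL were measured by real-time PCR, giving % inhibition relative to untreated control.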

[7] = tested on: Hepatitis B virus; assay: Antiviral activity against HBV infected in human HepG2 2.2.15 cells assessed as decrease in extracellular viral DNA level measured after incubation of 6 days by RT-PCR analysis; format: functional, organism-based; details: HepG2 2.2.15, 144 h
How it was run: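 Cells were HepG2 2.2.15 (stable HBV genome), seeded at 2×10^5/well and recovered for 24 h. Dose-dependent exposure to compound lasted 6 days, with medium replaced every 2 days. HBV DNA was measured by real-time PCR. IC50 is the concentration giving 50% inhibition of HBV DNA replication, reported as mean ± SD of triplicate experiments.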

[8] = tested on: Hepatitis B virus; assay: Antiviral activity against lamivudine/entecavir-resistant HBV rtL180M/rtM204V/rtT184L mutant infected in human HepG2 2.2.15 cells assessed as inhibition of viral DNA replication measured after incubation of 72 hrs by RT-PCR analysis; format: functional, organism-based; details: for IC50: HepG2 2.2.15, 72 h
How it was run: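 HepG2 cells transiently transfected for 24 h with full-genome HBV plasmid carrying rtL180M + rtM204V + rtT184L, washed, then treated over a dose range for 72 h. HBV DNA replicative intermediates quantified by real-time PCR. IC50 is the concentration giving 50% inhibition of HBV DNA replication, as mean ± SD of triplicate experiments.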

[9] = tested on: Hepatitis B virus; assay: Antiviral activity against lamivudine/entecavir-resistant HBV rtL180M/rtM204V/rtT184L mutant infected in human HepG2 2.2.15 cells assessed as inhibition of viral DNA replication at 0.8 uM measured after incubation of 72 hrs by RT-PCR analysis relative to control; format: functional; how it was run: as §2
[10] = as §1, with “Selectivity index, ratio of CC50 for human HepG2 2.2.15 to IC50 of Antiviral” for “Antiviral”, “replication” for “replication at 100 uM”; format: toxicity, cell-based; details: read-out: Selectivity Index
How it was run: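 SI is CC50 divided by IC50. CC50 comes from MTT on HepG2 2.2.15 cells, 72 h exposure, absorbance at 490 nm relative to untreated cells. IC50 comes from HepG2 cells transiently transfected with rtL180M + rtM204V + rtT184L HBV plasmid and treated 72 h, with DNA replicative intermediates measured by real-time PCR, triplicate experiments.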

[11] = tested on: Hepatitis B virus; assay: Antiviral activity against wild type HBV infected in human […] cells assessed as inhibition of viral DNA replication at 10 uM measured after incubation of 72 hrs by RT-PCR analysis relative to control; format: functional, HepG2 2.2.15; how it was run: as §3
[12] = tested on: Hepatitis B virus; assay: Antiviral activity against lamivudine/entecavir-resistant HBV rtL180M/rtM204V/rtT184L mutant infected in human HepG2 2.2.15 cells assessed as inhibition of viral DNA replication at 10 uM measured after incubation of 72 hrs by RT-PCR analysis relative to control; format: functional; how it was run: as §2

| SMILES | inhibition at 0.8 µM [1] | CC50 at 72 h [2] | other results |
| --- | --- | --- | --- |
| O=C(N[C@H](CO)Cc1ccccc1)/C(NC(=O)c1ccccc1F)=C(/Br)c1ccccc1 | 33.6% | > 100 µM |  |
| CCN(CC)CCOc1cccc(/C(Br)=C(/NC(=O)c2ccccc2)C(=O)N[C@H](CO)Cc2ccccc2)c1 | 56.5% | 83.6 µM |  |
| O=C(N[C@H](CO)Cc1ccccc1)/C(NC(=O)c1ccc(F)cc1F)=C(/Br)c1ccccc1 | 58.1% | > 100 µM |  |
| O=C(N[C@H](CO)Cc1ccccc1)/C(NC(=O)c1ccccc1)=C(/Br)c1cccc(O)c1 | 29.6% | 99.5 µM |  |
| Nc1ccn([C@@H]2CS[C@H](CO)O2)c(=O)n1 [LAMIVUDINE] | 86.2% | > 100 µM | selectivity ratio at 144 h [3]: > 1000; inhibition at 100 µM [4]: 18.6%; inhibition at 100 µM [5]: 90%; inhibition at 1 µM [6]: 0.26%; IC50 [7]: 0.031 µM; IC50 [8]: > 100 µM |
| O=C(N[C@H](CO)Cc1ccccc1)/C(NC(=O)c1ccc(Br)cc1)=C(/Br)c1ccccc1 | 43% | > 100 µM |  |
| O=C(N[C@H](CO)Cc1ccccc1)/C(NC(=O)c1ccc(Cl)cc1)=C(/Br)c1ccccc1 | 70.7% | > 100 µM | selectivity ratio at 144 h [3]: > 232; IC50 [7]: 0.43 µM |
| O=C(N[C@H](CO)Cc1ccccc1)/C(NC(=O)c1ccccc1)=C(/Br)c1cccc([N+](=O)[O-])c1 | 2.28% | 93.7 µM |  |
| COc1cccc(C(=O)N/C(C(=O)N[C@H](CO)Cc2ccccc2)=C(\Br)c2ccccc2)c1 | 4.89% | > 100 µM |  |
| CN(C)CCCOc1cccc(/C(Br)=C(/NC(=O)c2ccccc2)C(=O)N[C@H](CO)Cc2ccccc2)c1 | 37.7% | 85.6 µM |  |
| COc1ccc(C(=O)N/C(C(=O)N[C@H](CO)Cc2ccccc2)=C(\Br)c2ccccc2)cc1 | 6.25% | > 100 µM |  |
| O=C(N[C@H](CO)Cc1ccccc1)/C(NC(=O)c1ccc(F)cc1)=C(/Br)c1ccccc1 | 74.9% | > 100 µM | selectivity ratio at 144 h [3]: > 263; inhibition at 0.8 µM [9]: 72.9%; IC50 [7]: 0.38 µM; selectivity ratio at 72 h [10]: > 232; inhibition [8]: Dose-dependent effect; IC50 [8]: 0.43 µM |
| O=C(N[C@H](CO)Cc1ccccc1)/C(NC(=O)c1ccccc1Br)=C(/Br)c1ccccc1 | 17.2% | > 100 µM |  |
| O=C(N[C@H](CO)Cc1ccccc1)/C(NC(=O)c1cc(Cl)cc(Cl)c1)=C(/Br)c1ccccc1 | 83.8% | > 100 µM | selectivity ratio at 144 h [3]: > 370; IC50 [7]: 0.27 µM |
| Cc1cccc(C(=O)N/C(C(=O)N[C@H](CO)Cc2ccccc2)=C(\Br)c2ccccc2)c1 | 2.94% | > 100 µM |  |
| C=C1[C@H](CO)[C@@H](O)C[C@@H]1n1cnc2c(=O)[nH]c(N)nc21 [ENTECAVIR] |  |  | inhibition at 10 µM [11]: 96.8%; inhibition at 10 µM [12]: 20.7% |
| O=C(N[C@H](CO)Cc1ccccc1)/C(NC(=O)c1ccccc1Cl)=C(/Br)c1ccccc1 | 13.9% | > 100 µM |  |
| Cc1ccccc1C(=O)N/C(C(=O)N[C@H](CO)Cc1ccccc1)=C(\Br)c1ccccc1 | 5.75% | > 100 µM |  |

| SMILES | inhibition at 0.8 µM [1] | CC50 at 72 h [2] | other results |
| --- | --- | --- | --- |
| O=C(N[C@H](CO)Cc1ccccc1)/C(NC(=O)c1ccccc1)=C(/Br)c1cccc(C(F)(F)F)c1 | 23.1% | > 100 µM |  |
| O=C(N[C@H](CO)Cc1ccccc1)/C(NC(=O)c1ccc(F)c(F)c1)=C(/Br)c1ccccc1 | 73.7% | > 100 µM | selectivity ratio at 144 h [3]: > 208; IC50 [7]: 0.48 µM |
| O=C(N[C@H](CO)Cc1ccccc1)/C(NC(=O)c1ccccc1)=C(/Br)c1cccc(Cl)c1 | 48.2% | > 100 µM |  |
| O=C(N[C@H](CO)Cc1ccccc1)/C(NC(=O)c1ccc(F)cc1Cl)=C(/Br)c1ccccc1 | 56.1% | > 100 µM |  |
| CC(=O)Oc1cccc(/C(Br)=C(/NC(=O)c2ccccc2)C(=O)N[C@H](CO)Cc2ccccc2)c1 | 32.4% | > 100 µM |  |
| COc1cccc(/C(Br)=C(/NC(=O)c2ccccc2)C(=O)N[C@H](CO)Cc2ccccc2)c1 | 48.9% | > 100 µM |  |
| COc1ccccc1C(=O)N/C(C(=O)N[C@H](CO)Cc1ccccc1)=C(\Br)c1ccccc1 | 11.9% | > 100 µM |  |
| O=C(N[C@H](CO)Cc1ccccc1)/C(NC(=O)c1ccccc1)=C(/Br)c1cccc(Br)c1 | 14.4% | > 100 µM |  |
| O=C(N[C@H](CO)Cc1ccccc1)/C(NC(=O)c1cccc(Br)c1)=C(/Br)c1ccccc1 | 2.48% | > 100 µM |  |
| Cc1ccc(C(=O)N/C(C(=O)N[C@H](CO)Cc2ccccc2)=C(\Br)c2ccccc2)cc1 | 47.4% | > 100 µM |  |
| O=C(N[C@H](CO)Cc1ccccc1)/C(NC(=O)c1ccccc1)=C(/Br)c1cccc(F)c1 | 42.6% | > 100 µM |  |
| O=C(N[C@H](CO)Cc1ccccc1)/C(NC(=O)c1ccc(Cl)cc1Cl)=C(/Br)c1ccccc1 | 88% | > 100 µM | selectivity ratio at 144 h [3]: > 526; inhibition at 0.8 µM [9]: 87%; inhibition at 1 µM [6]: 63.1%; IC50 [7]: 0.19 µM; selectivity ratio at 72 h [10]: > 556; inhibition [8]: Dose-dependent effect; IC50 [8]: 0.18 µM |
| Cc1cc(F)ccc1C(=O)N/C(C(=O)N[C@H](CO)Cc1ccccc1)=C(\Br)c1ccccc1 | 83.2% | > 100 µM | selectivity ratio at 144 h [3]: > 303; IC50 [7]: 0.33 µM |
| CN(C)CCOc1cccc(/C(Br)=C(/NC(=O)c2ccccc2)C(=O)N[C@H](CO)Cc2ccccc2)c1 | 58.4% | 94.7 µM |  |
| O=C(N[C@H](CO)Cc1ccccc1)/C(NC(=O)c1cccc(Cl)c1)=C(/Br)c1ccccc1 | 5.36% | > 100 µM |  |
| O=C(N[C@H](CO)Cc1ccccc1)/C(NC(=O)c1cccc(F)c1)=C(/Br)c1ccccc1 | 9.07% | > 100 µM |  |
| Cc1cccc(/C(Br)=C(/NC(=O)c2ccccc2)C(=O)N[C@H](CO)Cc2ccccc2)c1 | 57.3% | > 100 µM |  |
